# LEDGF integ inh = blocks HIV-1 LEDGF/p75-dependent DNA integration. AID 743269. inhibition, % at 3.7 µM. 0.64% of 370,000 active. TR-FRET IN-LEDGF/p75 DNA integration, Eu/Cy5;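 active = inhibition above the screen-wide mean plus 3 SD, cut at about 13% in these data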;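 note: signal is the Cy5 over europium emission ratio at 671 and 618 nm; 0% = plate median of compound wells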
# NSD2 HMT inh = NSD2 (human) methyltransferase inhibition; O96028; NSD2 peptide methylation, AlphaScreen, 120 min; inhibition, % at 12.5 µM; 0.54% of 310,000 active; AID 743445; in the data active = inhibition above about 50%
# MBD2 DNA inh = blocks human MBD2 binding to methylated DNA. TR-FRET, MBD2 binding to methylated oligonucleotide. inhibition, % at 4.4 µM. 0.31% of 370,000 active. AID 686964; in the data active = inhibition above about 13%
# UHRF1 binding = blocks human UHRF1 binding to methylated DNA. 0.75% of 370,000 active. AID 687016. inhibition, % at 4.4 µM. UHRF1 binding to methylated oligo, TR-FRET. Q96T88; in the data active = inhibition above about 21%;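 note: UHRF1 SRA domain binding a hemimethylated CpG hairpin DNA probe; 0% = median of test compound wells and 100% = reference inhibitor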
# TDP2 inh = TDP2 (human) inhibition, absorbance primary screen; inhibition, % at 12.8 µM; AID 720702; recombinant TDP2, T5PNP hydrolysis, p-nitrophenol absorbance 415 nm; 0.34% of 370,000 active; O95551;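 active = inhibition above the mean of all tested compounds plus 3 SD, set per campaign, cut at about 25% in these data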;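 note: 0% = DMSO with enzyme and 100% = buffer with substrate but no TDP2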
#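 Evaluation: % inhibition relative to enzyme-containing and enzyme-free wells. Material: recombinant human TDP2. Benchmarks: enzyme-free and DMSO wells. Timing: enzyme reaction with compound for 2 h at 37 °C. Compound dosing: 12.8 µM only. Measured by: p-Nitrophenol epi absorbance. Reagent: T5PNP substrate at 5 mM, a TopII-DNA adduct mimic. Replication: single well per compound.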
# Casp6 inh = inhibitors of human caspase-6 | P55212 | purified caspase-6, Z-VEID-R110 cleavage fluorescence | inhibition, % at 12.5 µM | 0.53% of 350,000 active | AID 686996;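 active = mean inhibition across replicates at least about 35%, with every replicate also reaching that limit, limit read from the data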;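 note: 0% = median of neutral control wells and 100% = no fluorescence left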
# IN multimer up = activates HIV-1 integrase multimerization in LEDGF counter-screen. activation, % at 7.7 µM. 17% of 2,000 active. shares compounds with LEDGF integ inh. AID 1053131. TR-FRET HIV-1 integrase multimerization, biochemical; in the data active = activation above about 8.9%
# TRFRET interf = optically interferes with TR-FRET readout in LEDGF counter-screen; shares compounds with LEDGF integ inh; TR-FRET optical interference counterscreen, HIV-1 IN multimerization; 2,000 tested, under 10 active; inhibition, % at 7.7 µM; AID 1053135;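 active = inhibition above the mean over all tested compounds plus 3 SD, which no compound reached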;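 note: 0% = integrase with antibodies and DMSO and 100% = antibodies without integrase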
# LEDGF integ conf = confirmation of HIV-1 LEDGF/p75-dependent integration inhibitors; shares compounds with LEDGF integ inh; TR-FRET LEDGF/p75-dependent HIV-1 integration, biochemical; inhibition, % at 3.7 µM; 36% of 2,000 active; in the data active = inhibition above about 14%
# The depositor's hits bear a star; x = no result given. Most compounds without a hit are left out; they make up all but 1.8% or so of the library.
SMILES,LEDGF integ inh,NSD2 HMT inh,MBD2 DNA inh,UHRF1 binding,TDP2 inh,Casp6 inh,IN multimer up,TRFRET interf,LEDGF integ conf
CCOC(=O)c1ccc(N=Nc2c(C)[nH]n(-c3ccccc3)c2=O)cc1,0,1,2,-2,-10,0,x,x,x
Cc1cccc2cc(CN(Cc3ccc(F)cc3)C(=O)N3CCOCC3)c(=O)[nH]c12,14*,2,2,1,-3,-2,0,-1,-13
O=C(N/N=C\c1ccccc1OCc1ccccc1)c1ccco1,-3,0,3,9,-15,-5,x,x,x
N#CC1=C(N)Oc2cc(N)ccc2C1c1cccc(F)c1 (stereo not drawn),15*,-1,-3,-2,3,3,0,0,-6
O=c1c(O)c(-c2ccc(O)c(O)c2)oc2cc(O)ccc12,79*,x,0,0,3,65*,39*,-198,92*
O=C(C[C@H]1CC[C@H](NC(=O)c2ccncc2)[C@@H](CO)O1)NCc1ccncn1,x,x,x,x,x,1,x,x,x
Cc1cc(=O)c2c(O)c(O)ccc2o1,14*,39,0,11,-8,x,9.6*,-34,9
C[C@@H]1CN([C@H](C)CO)C(=O)Cc2cc(NC(=O)Nc3ccccc3)ccc2O[C@H]1CN(C)Cc1ccncc1,x,x,x,x,x,0,x,x,x
COC(=O)\C(C(C)=O)=C(/C=C/C=C/N(C)C)N(C)C,34*,5,0,13,13,x,1,-5,10
COc1cc2c(cc1O)C=[N+](Cc1cc3c(cc1Br)OCO3)CC2,x,x,x,x,x,-10,x,x,x
O=C(C1=C(O)C(=O)N(c2nc3ccc(Cl)cc3s2)C1c1ccco1)c1ccco1 (stereo not drawn),20*,0,10,24*,2,88*,7,-36,21*
COC(=O)CSc1nnc(NC(=O)c2ccc3c(c2)OCO3)s1,25*,-1,-5,0,-6,-4,0,-1,-13
COCC(=O)N1CC2(C1)[C@H](c1ccc(-c3ccc(F)cc3)cc1)[C@H](CO)N2C(C)=O,x,x,x,x,x,0,x,x,x
O=C(OCc1ccc(Br)cc1)c1cccnc1Cl,2,6,-3,0,0,0,x,x,x
O=c1c(OC2OC(CO)C(O)C(O)C2OC2OC(CO)C(O)C(O)C2O)c(-c2ccc(O)cc2)oc2cc(O)cc(O)c12 (stereo not drawn),19*,x,1,1,-8,46*,48*,-170,48*
O=C(Nc1ccc2c(c1)oc1ccccc12)C1CC1,-2,-1,1,-2,6,x,x,x,x
Cc1nc2sc(C(c3ccco3)N3CCc4ccccc4C3)c(O)n2n1 (stereo not drawn),21*,x,-3,8,-4,x,0,1,11
Cc1ccc(OCC(=O)Nc2ccc(F)cc2)cc1C,20*,-4,4,-3,7,1,0,-2,-15
O=C(NC1CCCCC1)[C@H]1[C@H](CO)[C@H]2Cn3c(cccc3=O)[C@@H]1N2CC1CCCCC1,x,x,x,x,x,2,x,x,x
CC(=O)N1[C@H](CO)[C@H](c2ccc(C3=CCCCC3)cc2)[C@@H]1CNC(=O)CC1CC1,x,x,x,x,x,-2,x,x,x
Cc1cc(NC(=O)CSc2nc3cc(Cl)ccc3o2)no1,0,-3,-1,0,9,-2,x,x,x
COc1ccc2c3c(n(C)c2c1)[C@H](CO)N(C(=O)Cc1ccccc1)CC31CN(C(=O)Cc2ccccc2)C1,x,x,x,x,x,-3,x,x,x
Cc1ccc(C(=O)ONc2ccc(N=NC(=O)c3ccccc3O)cc2)cc1,20*,3,0,-2,-13,x,2,-7,-1
CCn1ncc(NC(=S)Nc2ccc(OC)c(OC)c2)c1C(N)=O,14*,1,-5,-6,16,10,1,-4,-4
CC(C)(C)c1ccc(C(=O)N/C(=C\c2ccco2)C(=O)Nc2ccccc2C(=O)O)cc1,20*,5,6,16,-1,31,2,-10,26*
SMILES,LEDGF integ inh,NSD2 HMT inh,MBD2 DNA inh,UHRF1 binding,TDP2 inh,Casp6 inh,IN multimer up,TRFRET interf,LEDGF integ conf
CCC(=O)NC[C@@H]1[C@H](c2ccccc2)[C@H](CO)N1C(=O)C1CCC1,x,x,x,x,x,1,x,x,x
CCc1cc(=O)oc2cc(C)c(CN3CCCC(C)C3)c(O)c12 (stereo not drawn),19*,4,12,27*,0,x,1,-4,20*
Cc1ccc(-c2ccc3c(c2)O[C@H](CN(C)C(=O)CC2CC2)[C@H](C)CN([C@H](C)CO)S3(=O)=O)cc1,x,x,x,x,x,0,x,x,x
CC(=O)NS(=O)(=O)c1ccc(NC(=O)/C=C/c2ccco2)cc1,30*,36,3,29*,3,28,3,-13,26*
CCOCC(=O)Nc1c(C(=O)OCC)oc2ccccc12,-3,1,0,-3,0,x,x,x,x
COCCNC(=O)C[C@@H]1CC[C@@H]2[C@@H](COc3ccc(NC(=O)Nc4ccccc4)cc3C(=O)N2C)O1,x,x,x,x,x,-1,x,x,x
CCCCC(=O)Nc1cc(C)c(NC(=O)c2ccco2)cn1,27*,-2,4,0,-7,0,1,-3,0
CN1CCN(CP(=O)(N2CCOCC2)N2CCOCC2)CC1,27*,0,-3,-1,2,x,6,-21,3
CCc1nc(NCc2cccs2)c2nnn(Cc3ccccc3)c2n1,16*,-1,3,-2,3,-3,0,-1,8
COc1ccc(N=C2NC(=O)/C(=C\C=C\c3ccco3)S2)cc1,23*,13,7,4,16,x,16*,-83,55*
COc1ccc(OCC(=O)NCCCn2ccnc2)cc1,2,-1,-6,15,13,-11,x,x,x
Cc1cc(=O)n2[nH]c(-c3ccsc3-n3c(C)ccc3C)cc2n1,28*,-1,10,18,0,11,25*,-127,50*
O=C(NCc1ccc2c(c1)OCO2)c1ccc(CN2CCc3ccccc3C2)cc1,1,10,1,-3,-3,x,x,x,x
O=C(c1cc(-c2cccc(O)c2)on1)N1CCCCCC1,47*,-7,2,-1,7,15,0,1,-3

# Screening results: PubChem BioAssay, several laboratories
